Measurements as given in ChEMBL document CHEMBL1123225, “Opioid agonist and antagonist bivalent ligands. The relationship between spacer length and selectivity at multiple opioid receptors” (J Med Chem, 1986).
pKi: −log10 of the molar value. Starred links: 1 amine or outer side, 2 acyl side, 3 side chain; linkers in the order of their positions; H or OH if unused. Positions of bridges follow the written chain, without caps; N, C: chain ends. Residues, ends and D or L forms follow the SMILES beside them. Chains are numbered I, II in the order given. *: point of attachment. Naltrexamine(6β) = Oc1ccc2c3c1O[C@H]1[C@H](N*)CC[C@@]4(O)[C@@H](C2)N(CC2CC2)CC[C@]314; Suc = O=C(CCC(=O)[*:2])[*:1]

Experiments:
[1] = molecular target: Mu-type opioid receptor (Cavia porcellus) (UniProt P97266); experiment: Affinity comparison to [3H]naloxone for Opioid receptor mu 1 in guinea pig brain membrane; type: cell membranes
Mu-type opioid receptor (Cavia porcellus), sequence (P97266 whole entry): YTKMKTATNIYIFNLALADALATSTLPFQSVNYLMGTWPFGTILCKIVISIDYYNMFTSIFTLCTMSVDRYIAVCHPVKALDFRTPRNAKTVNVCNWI

[2] = molecular target: Mu-type opioid receptor (Cavia porcellus, UniProt P97266); experiment: Displacement of [3H]naloxone from Opioid receptor mu 1 in guinea pig brain membrane; type: cell membranes
Mu-type opioid receptor, sequence (P97266 whole entry): as above

[3] = (§1) Relative potency is the IC5O in presence of bivalent ligand divided by IC50 in presence of monovalent ligand relative to EK
Method in brief: (§2)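 Antagonism in electrically stimulated guinea pig ileum. Antagonist at 10 nM was incubated 30 min, then morphine (μ) or ethylketazocine (κ) concentration–response was run. IC50 ratio = agonist IC50 with antagonist / control IC50 in the same preparation without antagonist. Relative potency = bivalent IC50 ratio / monovalent IC50 ratio. Selectivity = EK IC50 ratio / morphine IC50 ratio.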

[4] = Relative potency is the IC5O in presence of bivalent ligand divided by IC50 in presence of monovalent ligand relative to morphine; method in brief: as §2
[5] = (§3) Selectivity ratio is expressed as EK IC50 ratio divided by morphine IC50 ratio; method in brief: as §2
[6] = molecular target: Opioid receptors; mu & kappa (Homo sapiens, UniProt P41145+P35372); experiment: Activity against opioid receptor in guinea pig ileum longitudinal muscle; type: functional, tissue-based, Cavia porcellus; conditions: target entry is the homologue from another species
Method in brief: (§4)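 Electrically stimulated guinea pig ileum longitudinal muscle, with agonist inhibition measured. Ligands were incubated 30 min before testing. Potency ratio = morphine IC50 / compound IC50 on the same tissue. The relative value divides the bivalent potency ratio by the monovalent potency ratio. Each value is the mean of at least three replicate experiments.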

[7] = Potency ratio is the ratio of morphine IC50 to that of compound on same tissue; method in brief: as §4
[8] = Relative potency is the bivalent potency ratio divided by monovalent potency ratio; method in brief: as §4
[9] = molecular target: T1, Opioid receptors; mu/kappa/delta (Homo sapiens) (UniProt P41145+P41143+P35372); experiment: IC50 of ethylketazocine (EK) in the presence of the antagonist (10 nM) divided by the control IC50 (same preparation without antagonist) in guinea pig ileum; type: functional, tissue-based; conditions: Cavia porcellus, target entry is the homologue from another species; method in brief: as §2
T1 sequence (P35372 whole entry, looked up): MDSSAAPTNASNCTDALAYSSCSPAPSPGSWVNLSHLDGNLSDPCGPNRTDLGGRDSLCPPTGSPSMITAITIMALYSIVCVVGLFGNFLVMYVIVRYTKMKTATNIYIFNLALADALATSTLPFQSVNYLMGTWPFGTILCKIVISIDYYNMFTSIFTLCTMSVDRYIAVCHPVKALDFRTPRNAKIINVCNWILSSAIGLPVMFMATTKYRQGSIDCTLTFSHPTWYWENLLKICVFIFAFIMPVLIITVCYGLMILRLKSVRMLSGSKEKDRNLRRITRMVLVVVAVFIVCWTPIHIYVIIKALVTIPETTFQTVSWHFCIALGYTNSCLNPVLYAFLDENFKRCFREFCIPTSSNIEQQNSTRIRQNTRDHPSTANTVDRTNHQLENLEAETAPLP
T1 sequence (P41143 whole entry, looked up): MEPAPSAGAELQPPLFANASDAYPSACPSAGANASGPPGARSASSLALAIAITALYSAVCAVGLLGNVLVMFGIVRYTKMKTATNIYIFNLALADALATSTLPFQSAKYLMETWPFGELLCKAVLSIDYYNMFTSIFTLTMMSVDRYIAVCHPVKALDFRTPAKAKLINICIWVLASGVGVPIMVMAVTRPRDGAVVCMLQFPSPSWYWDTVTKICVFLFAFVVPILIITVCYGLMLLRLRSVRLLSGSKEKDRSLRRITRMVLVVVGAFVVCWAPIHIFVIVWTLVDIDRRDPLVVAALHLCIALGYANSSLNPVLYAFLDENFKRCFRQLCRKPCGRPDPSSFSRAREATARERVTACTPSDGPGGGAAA
T1 sequence (P41145 whole entry, looked up): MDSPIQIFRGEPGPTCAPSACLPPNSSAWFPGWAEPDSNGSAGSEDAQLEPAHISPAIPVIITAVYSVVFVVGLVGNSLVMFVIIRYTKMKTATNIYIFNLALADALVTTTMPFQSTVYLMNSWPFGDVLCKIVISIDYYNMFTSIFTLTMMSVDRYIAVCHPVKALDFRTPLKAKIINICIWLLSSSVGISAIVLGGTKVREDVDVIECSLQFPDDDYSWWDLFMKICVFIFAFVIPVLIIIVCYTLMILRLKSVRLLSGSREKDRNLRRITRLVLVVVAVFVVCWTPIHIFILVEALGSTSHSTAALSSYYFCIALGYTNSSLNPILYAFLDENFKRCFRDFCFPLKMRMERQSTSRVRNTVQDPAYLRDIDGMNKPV

[10] = molecular target: T1, Opioid receptors; mu/kappa/delta (Homo sapiens); experiment: IC50 of the morphine in the presence of the antagonist (10 nM) divided by the control IC50 (same preparation without antagonist) in guinea pig ileum; type: functional, tissue-based; conditions: Cavia porcellus, target entry is the homologue from another species; method in brief: as §2
[11] = molecular target: T1, Opioid receptors; mu/kappa/delta (Homo sapiens); experiment: Relative potency is the IC50 in presence of bivalent ligand divided by IC50 in presence of monovalent ligand relative to morphine; conditions: Cavia porcellus; method in brief: as §2
[12] = molecular target: T1, Opioid receptors; mu/kappa/delta (Homo sapiens); experiment: as §1; type: protein assay; conditions: Cavia porcellus; method in brief: as §2
[13] = molecular target: T1, Opioid receptors; mu/kappa/delta (Homo sapiens); experiment: as §3; type: protein assay; conditions: Cavia porcellus; method in brief: as §2

## O=C(CCC(=O)NCC(=O)N[C@@H]1CC[C@@]2(O)[C@H]3Cc4ccc(O)c5c4[C@@]2(CCN3CC2CC2)[C@H]1O5)NCC(=O)N[C@@H]1CC[C@@]2(O)[C@H]3Cc4ccc(O)c5c4[C@@]2(CCN3CC2CC2)[C@H]1O5
[1]
  Relative affinity: 0.6
[2]
  pKi: 8.64
[3]
  Ratio: 18.6
[4]
  Ratio: 10.6
[5]
  Selectivity ratio: 0.4

## CN1CC[C@]23c4c5ccc(O)c4O[C@H]2[C@@H](NC(=O)CNC(=O)CNC(=O)CNC(=O)CCC(=O)NCC(=O)NCC(=O)NCC(=O)N[C@H]2CC[C@@]4(O)[C@H]6Cc7ccc(O)c8c7[C@@]4(CCN6C)[C@H]2O8)CC[C@@]3(O)[C@H]1C5
[1]
  Relative affinity: 5.3
[2]
  pKi: 7.47
[6]
  IC50: 25.1 nM
[7]
  Potency ratio: 5.5
[8]
  Ratio: 2.9

## CN1CC[C@]23c4c5ccc(O)c4O[C@H]2[C@@H](NC(=O)CNC(=O)CCC(=O)NCC(=O)N[C@H]2CC[C@@]4(O)[C@H]6Cc7ccc(O)c8c7[C@@]4(CCN6C)[C@H]2O8)CC[C@@]3(O)[C@H]1C5
[1]
  Relative affinity: 4.1
[2]
  pKi: 7.36
[6]
  IC50: 22 nM
[7]
  Potency ratio: 4
[8]
  Ratio: 2.1

## O=C(CCC(=O)NCC(=O)NCC(=O)N[C@@H]1CC[C@@]2(O)[C@H]3Cc4ccc(O)c5c4[C@@]2(CCN3CC2CC2)[C@H]1O5)NCC(=O)NCC(=O)N[C@@H]1CC[C@@]2(O)[C@H]3Cc4ccc(O)c5c4[C@@]2(CCN3CC2CC2)[C@H]1O5
[1]
  Relative affinity: 0.9
[2]
  pKi: 8.82
[3]
  Ratio: 10.7
[4]
  Ratio: 33.5
[5]
  Selectivity ratio: 0.2

## CN1CC[C@]23c4c5ccc(O)c4O[C@H]2[C@@H](NC(=O)CNC(=O)CNC(=O)CCC(=O)NCC(=O)NCC(=O)N[C@H]2CC[C@@]4(O)[C@H]6Cc7ccc(O)c8c7[C@@]4(CCN6C)[C@H]2O8)CC[C@@]3(O)[C@H]1C5
[1]
  Relative affinity: 12.9
[2]
  pKi: 7.85
[6]
  IC50: 3.9 nM
[7]
  Potency ratio: 36
[8]
  Ratio: 18.9

## O=C(CCC(=O)N[C@@H]1CC[C@@]2(O)[C@H]3Cc4ccc(O)c5c4[C@@]2(CCN3CC2CC2)[C@H]1O5)N[C@@H]1CC[C@@]2(O)[C@H]3Cc4ccc(O)c5c4[C@@]2(CCN3CC2CC2)[C@H]1O5
[1]
  Relative affinity: 0.8
[2]
  pKi: 8.77
[3]
  Ratio: 25.3
[4]
  Ratio: 5.1
[5]
  Selectivity ratio: 1.1

## O=C(CCC(=O)NCC(=O)NCC(=O)NCC(=O)NCC(=O)N[C@@H]1CC[C@@]2(O)[C@H]3Cc4ccc(O)c5c4[C@@]2(CCN3CC2CC2)[C@H]1O5)NCC(=O)NCC(=O)NCC(=O)NCC(=O)N[C@@H]1CC[C@@]2(O)[C@H]3Cc4ccc(O)c5c4[C@@]2(CCN3CC2CC2)[C@H]1O5 (I: GGGG-{Naltrexamine(6β)} / II: GGGG-{Naltrexamine(6β)}; linker I:N-II:N via Suc)
[9]
  IC50 ratio: 7.2
[10]
  IC50 ratio: 40.7
[11]
  Ratio: 7.5
[12]
  Ratio: 6
[13]
  Selectivity ratio: 0.2

## CN1CC[C@]23c4c5ccc(O)c4O[C@@H]2[C@H](NC(=O)CNC(=O)CNC(=O)CCC(=O)NCC(=O)NCC(=O)N[C@@H]2CC[C@]4(O)[C@H]6Cc7ccc(O)c8c7[C@@]4(CCN6C)[C@@H]2O8)CC[C@]3(O)[C@H]1C5
[1]
  Relative affinity: 6.3
[2]
  pKi: 8.00
[6]
  IC50: 6.3 nM
[7]
  Potency ratio: 8
[8]
  Ratio: 3.5

## CN1CC[C@]23c4c5ccc(O)c4O[C@H]2[C@@H](NC(=O)CCC(=O)N[C@H]2CC[C@@]4(O)[C@H]6Cc7ccc(O)c8c7[C@@]4(CCN6C)[C@H]2O8)CC[C@@]3(O)[C@H]1C5
[1]
  Relative affinity: 3.6
[2]
  pKi: 7.30
[6]
  IC50: 30.2 nM
[7]
  Potency ratio: 4.6
[8]
  Ratio: 2.4

## CC(=O)N[C@@H]1CC[C@@]2(O)[C@H]3Cc4ccc(O)c5c4[C@@]2(CCN3C)[C@H]1O5
[1]
  Relative affinity: 1
[2]
  pKi: 7.20
[6]
  IC50: 45.9 nM
[7]
  Potency ratio: 2.3
[8]
  Ratio: 1

## CN1CC[C@]23c4c5ccc(O)c4O[C@@H]2[C@H](NC(=O)CNC(=O)CNC(=O)CNC(=O)CCC(=O)NCC(=O)NCC(=O)NCC(=O)N[C@@H]2CC[C@]4(O)[C@H]6Cc7ccc(O)c8c7[C@@]4(CCN6C)[C@@H]2O8)CC[C@]3(O)[C@H]1C5
[1]
  Relative affinity: 2.9
[2]
  pKi: 7.66
[6]
  IC50: 12.6 nM
[7]
  Potency ratio: 3.9
[8]
  Ratio: 1.7

## O=C(CCC(=O)NCC(=O)NCC(=O)NCC(=O)N[C@@H]1CC[C@@]2(O)[C@H]3Cc4ccc(O)c5c4[C@@]2(CCN3CC2CC2)[C@H]1O5)NCC(=O)NCC(=O)NCC(=O)N[C@@H]1CC[C@@]2(O)[C@H]3Cc4ccc(O)c5c4[C@@]2(CCN3CC2CC2)[C@H]1O5
[1]
  Relative affinity: 0.9
[2]
  pKi: 8.80
[3]
  Ratio: 6.8
[4]
  Ratio: 11.4
[5]
  Selectivity ratio: 0.1

## CN1CC[C@]23c4c5ccc(O)c4O[C@@H]2[C@H](NC(=O)CCC(=O)N[C@@H]2CC[C@]4(O)[C@H]6Cc7ccc(O)c8c7[C@@]4(CCN6C)[C@@H]2O8)CC[C@]3(O)[C@H]1C5
[1]
  Relative affinity: 2.7
[2]
  pKi: 7.64
[6]
  IC50: 15.7 nM
[7]
  Potency ratio: 4.3
[8]
  Ratio: 1.9

## CN1CC[C@]23c4c5ccc(O)c4O[C@@H]2[C@H](NC(=O)CNC(=O)CCC(=O)NCC(=O)N[C@@H]2CC[C@]4(O)[C@H]6Cc7ccc(O)c8c7[C@@]4(CCN6C)[C@@H]2O8)CC[C@]3(O)[C@H]1C5
[1]
  Relative affinity: 3.5
[2]
  pKi: 7.74
[6]
  IC50: 19.2 nM
[7]
  Potency ratio: 5.8
[8]
  Ratio: 2.5
